Measurements: article PMC6319658 (Journal of natural products, 2018)
pIC50: −log10 of the molar value.

Key:
[1] = test system: MEK; experiment: MEK1 kinase activity assay; assay type: biochemical; conditions: 10 μM compound; data not shown
[2] = test system: Colo205 cells that harbor the V600E B-Raf mutation; experiment: Western blot analysis of ERK signaling cascade proteins in Colo205 cells; assay type: cell-based, human; conditions: for total protein levels of B-Raf, C-Raf, and MEK / ERK protein levels: 18 h treatment
[3] = test system: 60 human tumor cell lines; experiment: NCI-60 cell line screening assay; assay type: cell-based; conditions: for growth suppression of cell lines that harbor the B-Raf V600E mutation: Colo205 colon, MALM-3M, SK-MEL-5, MDA-MB-435 melanoma cell lines; for pattern of cytotoxicity at the GI50 level: NCI-60 screen
How it was run: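 Test compounds were submitted as DMSO solutions to the NCI-60 screen for cytotoxicity across 60 human tumor cell lines. The response patterns were analysed with bioinformatics tools on the public CellMiner site.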

[4] = test system: B-Raf; experiment: Raf kinase catalytic activity assay; assay type: biochemical; conditions: 10 μM compound; data not shown
[5] = test system: C-Raf; experiment: Raf kinase catalytic activity assay; assay type: biochemical; conditions: 10 μM compound; data not shown
[6] = test system: cells; conditions: cited from earlier work
[7] = test system: ERK; experiment: ERK kinase catalytic activity assay; assay type: biochemical; conditions: data not shown
[8] = test system: SUMO conjugation enzymatic cascade; assay type: biochemical; conditions: read-out: IC50, inhibition of SUMOylation of a substrate peptide; in vitro electrophoretic mobility shift assay

Row | SMILES | inhibition of kinase catalytic activity of MEK [1] | total protein levels of B-Raf, C-Raf, and MEK ([2]; 1 μM) | ERK protein levels ([2]; 10 μM) | total protein levels of B-Raf, C-Raf, and MEK ([2]; 10 μM) | growth suppression of cell lines that harbor the B-Raf V600E mutation [3] | pattern of cytotoxicity at the GI50 level [3] | inhibition of kinase catalytic activity of B-Raf [4] | inhibition of kinase catalytic activity of C-Raf [5] | reactive oxygen species (ROS) in cells [6] | inhibition of kinase catalytic activity of ERK [7] | phosphorylation (activation) of MEK and ERK ([2]; 1 μM) | pIC50 [8] | phosphorylation of MEK and subsequent activation of ERK ([2]; positive control) | total protein concentrations in the pathway ([2]; positive control)
1 | CSC1=C(N)C(=O)c2[nH]cc(CO)c2C1=N [Compound 1, macrophilone A] | no reduction in kinase activity | effective at reducing these proteins | no corresponding loss | striking reductions | most potent | selective cytotoxicity | no reduction in kinase activity | no reduction in kinase activity | increase in reactive oxygen species | no reduction in kinase activity |  |  |  | 
2 | N=C1C2=C(NCCS2)C(=O)c2[nH]cc(CO)c21 [Compound 3, macrophilone C] | no reduction in kinase activity |  | no corresponding loss | striking reductions | most potent | selective cytotoxicity | no reduction in kinase activity | no reduction in kinase activity |  | no reduction in kinase activity | increased phosphorylation |  |  | 
3 | N=C1C2=C(NCC[S+]2[O-])C(=O)c2[nH]cc(CO)c21 (stereo not drawn) [Compound 4, macrophilone D] | no reduction in kinase activity |  | no corresponding loss | striking reductions |  | selective cytotoxicity | no reduction in kinase activity | no reduction in kinase activity |  | no reduction in kinase activity | increased phosphorylation |  |  | 
4 | O=C1C2=C(SCCN2)C2=NCCc3c[nH]c1c32 [Compound 6, macrophilone F] |  |  |  |  |  |  |  |  |  |  |  | < 4.00 |  | 
5 | CN(C)CCOc1ccc(-c2nc(-c3ccc4c(c3)CC/C4=N\O)c(-c3ccncc3)[nH]2)cc1 [SB-590885, reference compound] |  |  |  |  |  |  |  |  |  |  |  |  | blocked phosphorylation of MEK | no significant impact
